# Compound activity deposited in PubChem by several laboratories.
# WT yeast gro inh – growth inhibition of WT yeast, mitochondrial fusion screen | mitochondrial fusion phenotypic screen, WT strain | inhibition, % at 10 µM | hit rate 2.1% among 190,000; in the data active = inhibition above about 58%; tested in S. cerevisiae
# MT stabilizer – microtubule stabilization, imaging screen; hit rate 0.83% among 200,000; % tubulin-high responders, % at 10 µM; HeLa tubulin immunostaining HCS, 24 h; share of cells brighter than vehicle mean+2SD;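 active = plate Z-score above 3 for both tubulin-high and condensed-nucleus cell shares, with cell loss under 80%, at 10 µM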;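 note: anti alpha tubulin signal scored within the nucleus-defined area of each cell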
# Pf gamet viab – kills late stage P. falciparum gametocytes; inhibition, % at 10.9 µM; hit rate 0.065% among 150,000; P. falciparum stage V gametocytes, ATP luminescence, 24 h; AID 743093;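 active = inhibition above the mean plus 3 SD of compounds within the control limits, set per campaign, cut at about 38% in these data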;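 note: 0% = DMSO wells and 100% = medium only without gametocytes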
# KCC2 mod – modulates chloride dependent transport by human KCC2 | KCC2 cells, thallium flux FluoZin-2 fluorescence | B-score of Tl+ flux slope (higher = more flux/activation; lower = inhibition) at 10 µM | hit rate 2.2% among 190,000 | AID 1456;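 active = thallium flux slope and its plate-corrected score both differing from the plate sample mean at a set confidence after two filtering rounds, in either direction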;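 note: slope of fluorescence scaled to starting intensity during 10 to 20 s after thallium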
# Target sequence (Q9H2X9 whole entry, looked up): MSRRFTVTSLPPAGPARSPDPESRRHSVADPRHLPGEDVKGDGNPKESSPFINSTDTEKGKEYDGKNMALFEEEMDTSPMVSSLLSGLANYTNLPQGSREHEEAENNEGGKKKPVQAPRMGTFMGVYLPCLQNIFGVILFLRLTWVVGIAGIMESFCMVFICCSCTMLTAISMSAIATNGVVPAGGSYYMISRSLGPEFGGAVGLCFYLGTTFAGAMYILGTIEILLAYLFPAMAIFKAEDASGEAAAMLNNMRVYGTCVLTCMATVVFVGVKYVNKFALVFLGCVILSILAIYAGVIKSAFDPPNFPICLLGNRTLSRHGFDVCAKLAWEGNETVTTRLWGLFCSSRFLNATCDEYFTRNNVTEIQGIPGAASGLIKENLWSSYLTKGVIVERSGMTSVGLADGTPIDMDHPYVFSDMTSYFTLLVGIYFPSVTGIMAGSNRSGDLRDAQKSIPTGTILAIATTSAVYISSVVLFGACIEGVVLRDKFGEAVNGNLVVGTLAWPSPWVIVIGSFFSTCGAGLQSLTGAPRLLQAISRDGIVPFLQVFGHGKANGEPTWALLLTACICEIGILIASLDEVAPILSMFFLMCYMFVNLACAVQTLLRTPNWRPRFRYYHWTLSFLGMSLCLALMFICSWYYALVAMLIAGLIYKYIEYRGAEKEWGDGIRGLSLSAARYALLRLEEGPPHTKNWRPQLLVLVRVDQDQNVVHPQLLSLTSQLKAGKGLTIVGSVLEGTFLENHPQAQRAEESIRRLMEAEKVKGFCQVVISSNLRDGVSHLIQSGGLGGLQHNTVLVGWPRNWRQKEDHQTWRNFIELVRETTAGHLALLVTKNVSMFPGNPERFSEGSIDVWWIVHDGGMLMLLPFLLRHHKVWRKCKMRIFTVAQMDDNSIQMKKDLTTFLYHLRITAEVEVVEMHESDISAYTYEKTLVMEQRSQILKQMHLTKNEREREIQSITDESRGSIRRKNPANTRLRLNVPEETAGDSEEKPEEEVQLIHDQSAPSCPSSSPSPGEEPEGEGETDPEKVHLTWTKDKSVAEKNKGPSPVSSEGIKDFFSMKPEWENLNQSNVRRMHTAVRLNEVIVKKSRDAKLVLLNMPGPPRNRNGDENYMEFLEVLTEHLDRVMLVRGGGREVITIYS
# b-catenin transl – modulators of beta-catenin nuclear translocation; hit rate 0.3% among 190,000; HeLa beta-catenin nuclear translocation, immunofluorescence imaging; nuclear translocation activity, % at 5 µM;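 active = nuclear translocation activity above 50% at 5 µM, with a well cell count of 50 or more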;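 note: per-cell ratio of nuclear to cytoplasmic median beta-catenin stain intensity; plate controls were DMSO negative control for no effect and GSK-3 inhibitor IX positive control for full effect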
#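 Technique: fluorescence imaging of beta-catenin antibody stain plus DAPI / Material: human HeLa cell line / Incubation: compound treatment 24 h, 37°C, 5% CO2 / Read-out basis: % activation of per-cell nuclear versus cytoplasmic median beta-catenin signal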
# Active calls of the source: *; / = no result shown. Rows were chosen to be rich in hits. Some 4% of all compounds tested hit in one or more screens of this group.
SMILES,WT yeast gro inh,MT stabilizer,Pf gamet viab,KCC2 mod,b-catenin transl
COCCNC(=O)/C(=C/c1ccccc1Cl)c1ccccc1,0,2,-59,-0.83,-2
O=C(CC1(C(F)(F)F)OCCO1)Nc1ccc2c(c1)OCO2,5,2,/,-0.11,-2
CCOC(=O)c1ccc(NS(=O)(=O)c2c(N)[nH]c(=O)[nH]c2=O)cc1,/,/,-24,/,/
O=C(c1n[nH]c2ccccc12)N1CCN(S(=O)(=O)c2ccc3ccccc3c2)CC1,77*,3,8,-0.94,-2
CC1CCc2cc(F)ccc2N1C(=O)CSc1nnc2c(n1)[nH]c1ccc(F)cc12 (stereo unspecified),16,1,/,/,0
O=[N+]([O-])c1cc(Cl)ccc1N1CCN(c2ccccc2O)CC1,75*,3,-19,-0.99,-1
Nc1nc(COc2ccc3ccccc3c2)cs1,75*,3,/,-2.7,2
S=c1[nH]c2cc(-c3ccccc3)ccc2o1,/,/,/,/,-1
CN(C)c1cc[n+](CC(=O)c2ccc(Br)cc2)cc1,5,3,/,0.9,0
COc1ccccc1-n1cnc2sc(-c3ccccc3)cc2c1=O,75*,2,22,0.065,0
COC(=O)C1=C(C)C(c2ccc(OC)cc2OC)NC(=O)N1 (stereo unspecified),-13,3,/,-0.2,0
COC(=O)c1nn(-c2ccc(OC)cc2)c(=O)cc1O,2,2,4,1.7,0
COc1ccc(CCNC(=O)c2cc(-c3ccccc3OC)on2)cc1OC,-20,2,-9,-0.82,-1
Cc1sc2nc3c4ccccc4c(NCc4ccco4)nn3c(=O)c2c1C,63*,4,/,0.53,0
Cc1n[nH]c(C)c1CCN(C)Cc1cn(C)nc1-c1ccccc1F,-8,1,/,-0.15,3
Cc1ccc(Cn2cccc2C2=NC(C)CO2)cc1 (stereo unspecified),-8,1,/,0.55,/
CCOc1ncccc1C(=O)N1CCN(C(=O)c2ccccc2)CC1,-21,3,-59,/,0
CCC(C)NC(=S)N1CCN(C(c2ccccc2)c2ccccc2)CC1 (stereo unspecified),69*,2,9,-0.66,1
O=C(Nc1cccc(Cl)c1)N(Cc1nc2ccccc2c(=O)[nH]1)C1CCCC1,3,1,6,0.49,-2
COc1ccc(CC(=O)N2CCN(C(=O)c3ccco3)CC2)cc1,-12,3,-3,0.061,1
CCOC(=O)C(C)Oc1cccc2c(=O)n(CC(=O)NCc3ccco3)ccc12 (stereo unspecified),-2,10,/,0.014,73*
COc1ccc(NS(=O)(=O)c2cccc(NC(=O)c3ccc(Cl)nc3)c2)cc1,-7,16*,4,0.2,1
CC1(C)CC(=O)C(C=NCCN2CCN(C3CC(=O)N(c4ccc(Br)cc4)C3=O)CC2)=C(O)C1 (stereo unspecified),-5,6,-19,0.3,-1
Cc1cccc(-n2ncc3c(N(C)Cc4ccccc4)ncnc32)c1,70*,/,/,0.0071,2
CSc1nc2ccc(NS(=O)(=O)c3c(Cl)cccc3Cl)cc2s1,67*,5,5,-2.4,0
SMILES,WT yeast gro inh,MT stabilizer,Pf gamet viab,KCC2 mod,b-catenin transl
COc1cccc(C2CC(=O)Nc3cc4c(cc32)CCC4)c1 (stereo unspecified),27,17*,-7,-1.9,2
O=c1oc2ccccc2c(Nc2ccc(Cl)cc2)c1[N+](=O)[O-],/,/,6,-2.3,4
Cc1cc(Cl)cc(C)c1OCCCCn1ccnc1,76*,2,17,-0.69,-2
COc1cccc(CNC(=O)CCC2CCCN(C(=O)c3ccc(OC)o3)C2)c1 (stereo unspecified),4,2,0,0.26,-3
CCC(OC(=O)c1cc2sccc2n1C)C(=O)NCc1ccco1 (stereo unspecified),75*,2,-13,-1.9,/
CCOc1cc(N2CCOCC2)c(OCC)cc1NC(=O)c1c(-c2ccccc2Cl)noc1C,-27,3,3,0.0013,3
CCC(=O)Nc1sc(Cc2ccc3c(c2)OCO3)c(C)c1C(N)=O,/,/,-5,-0.34,0
COc1ccccc1OCCCOc1c(C)cc(C)cc1Br,7,3,-1,0.15,-2
CCCOc1ccc(CSCCNC(=S)Nc2ccccc2)cc1,67*,4,/,1.2,1
Cc1c(Cc2ccc3c(c2)OCO3)sc(NC(=O)C(C)(C)C)c1C#N,6,22*,/,-0.0016,-1
O=C(CNCC1(N2CCOCC2)CCCCC1)Nc1ccc(Cl)cc1,-2,4,/,1.6,-2
COc1ccc(CCNC(=O)c2cc3c(C)nccc3[nH]c2=O)cc1OC,10,4,10,-0.22,-1
O=C(CN1C(=O)CSc2cc(S(=O)(=O)N3CCCCCC3)ccc21)NCCc1ccccc1,10,3,/,-7.8*,3
CCOc1ccc(C(C(=O)NC2CCCC2)N(Cc2ccccc2)C(=O)c2nsc(Cl)c2Cl)cc1 (stereo unspecified),62*,3,/,/,-4
Cc1c(NC(=O)c2ccc(-c3ccc([N+](=O)[O-])cc3Cl)o2)c(=O)n(-c2ccccc2)n1C,9,1,8,-1.2,2
COc1ccc(/C=N/NC(=O)c2ccccc2Cl)cc1CSc1nc2ccccc2s1,/,17,13,-0.25,332*
CCN1CCN(C(=O)c2ccc3c(=O)n(C4CCCC4)c(=S)[nH]c3c2)CC1,17,1,32,/,/
O=C(NCCCCNC(=O)C(F)(F)F)C(F)(F)F,1,1,-4,0.77,0
COc1cccc(CNC(=O)CCC2CCCN(C(=O)c3csc(C(C)C)n3)C2)c1 (stereo unspecified),-9,6,/,/,-2
O=c1[nH]c2cc3c(cc2cc1CN(Cc1ccco1)C(=S)NCC1CCCO1)OCCO3 (stereo unspecified),-6,22*,/,0.41,18
Oc1ccc(C[C@@H]2CNC(=S)N2CCc2cc(C(F)(F)F)cc(C(F)(F)F)c2)cc1,/,/,1,1.9,-1
CCCC(=O)c1c[nH]c(C(=O)NCCc2ccccn2)c1,-17,3,4,0.017,0
Cc1ccc(/C=N/NC(=S)N2CCOCC2)cc1,17,3,/,32*,-1
CCCCCc1nc2sc3c(c2c(=O)n1NC(=O)c1ccc([N+](=O)[O-])cc1)CC(C)(C)OC3,80*,3,4,-0.037,-2
CCOCCCNC(=O)/C(C#N)=C/c1ccc(Cl)c([N+](=O)[O-])c1,16,4,10,0.21,5
SMILES,WT yeast gro inh,MT stabilizer,Pf gamet viab,KCC2 mod,b-catenin transl
Cn1c(C(C)(O)C(O)c2ccccc2)nc2ccccc21 (stereo unspecified),-18,4,/,-0.0078,-2
CN(C)CCCN(C(=O)COc1ccc(Cl)cc1)c1nc2ccc(F)cc2s1,61*,2,-28,0.23,/
COc1ccc(C2CC(C)(c3ccc(OC)cc3OC)Nc3ccccc3N2)c(OC)c1 (stereo unspecified),72*,13,-8,-0.014,27
Cc1ccc(-c2cc(-c3ccc4c(c3)OCO4)c(C#N)c(N)n2)o1,39,59*,/,-0.32,2
O=C(CCSc1nc(-c2ccco2)cc(C(F)(F)F)n1)NCCc1ccccc1,6,2,/,-3.1*,/
CCCNc1nc(OCC(F)(F)F)nc(OCC(F)(F)F)n1,-4,3,13,-1.7,-8
CC(=O)NCCCNS(=O)(=O)c1ccc(C)cc1,6,3,11,/,0
O=C(c1ccccc1)c1nn(-c2ccccc2)c(=O)cc1C(F)(F)F,51,2,2,/,0
